Measured values reported in ChEMBL document CHEMBL4257545, “Synthesis of novel perillyl-dihydropyrimidinone hybrids designed for antiproliferative activity” (Medchemcomm, 2018).
The source made the active and inactive calls. The rule behind the calls is not given here.

How the values were obtained:
NCI-H460 = assay: Antiproliferative activity against human NCI-H460 cells assessed as cell growth inhibition after 48 hrs by sulforhodamine B assay; assay type: functional; settings: NCI-H460, 48 h
How it was run: (§1)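 Human tumour lines and HaCaT normal keratinocytes in 96-well plates, exposed to compound in DMSO/RPMI (final DMSO 0.2%) for 48 h at 37 °C, 5% CO2. Cells were fixed with 50% trichloroacetic acid at time zero and after treatment. Protein was stained with sulforhodamine B and read at 540 nm. TGI (total growth inhibition) was derived by non-linear regression from triplicate runs.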

U-251 = assay: Antiproliferative activity against human U251 cells assessed as cell growth inhibition after 48 hrs by sulforhodamine B assay; assay type: functional; settings: U-251, 48 h; how it was run: as §1
786-0 [1] = assay: Antiproliferative activity against human 786-0 cells assessed as cell growth inhibition after 48 hrs by sulforhodamine B assay; assay type: functional; settings: 786-0, 48 h; how it was run: as §1
HaCaT = assay: Cytotoxicity against human HaCaT cells assessed as cell growth inhibition after 48 hrs by sulforhodamine B assay; assay type: cell-based; how it was run: as §1
OVCAR-3 [2] = assay: Antiproliferative activity against human OVCAR3 cells assessed as cell growth inhibition after 48 hrs by sulforhodamine B assay; assay type: functional; settings: OVCAR-3, 48 h; how it was run: as §1
MCF7 [3] = assay: Antiproliferative activity against human MCF7 cells assessed as cell growth inhibition after 48 hrs by sulforhodamine B assay; assay type: functional; settings: MCF7, 48 h; how it was run: as §1
UACC-62 [4] = assay: Antiproliferative activity against human UACC62 cells assessed as cell growth inhibition after 48 hrs by sulforhodamine B assay; assay type: functional; settings: UACC-62, 48 h; how it was run: as §1
PC-3 [5] = assay: Antiproliferative activity against human PC3 cells assessed as cell growth inhibition after 48 hrs by sulforhodamine B assay; assay type: functional; settings: PC-3, 48 h; how it was run: as §1
NCI/ADR-RES [6] = assay: Antiproliferative activity against human NCI/ADR-RES cells assessed as cell growth inhibition after 48 hrs by sulforhodamine B assay; assay type: functional; how it was run: as §1
HT-29 [7] = assay: Antiproliferative activity against human HT-29 cells assessed as cell growth inhibition after 48 hrs by sulforhodamine B assay; assay type: functional; settings: HT-29, 48 h; how it was run: as §1
[8] = Selectivity index, ratio of TGI for human HaCaT cells to TGI for human U251 cells; assay type: toxicity; settings: HaCaT cells and U251 cells, read-out: Selectivity Index
NCI/ADR-RES [9] = assay: Antiproliferative activity against human NCI/ADR-RES cells at 25 uM after 48 hrs by sulforhodamine B assay; assay type: functional, cell-based
How it was run: (§2)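 Growth-inhibition profile of each tumour line at a single compound concentration of 25 μM. Cells were treated in DMSO/RPMI (final DMSO 0.2%) for 48 h at 37 °C, 5% CO2. Cells were fixed with 50% TCA before and after exposure. Cellular protein was quantified by sulforhodamine B staining at 540 nm.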

UACC-62 [10] = assay: Antiproliferative activity against human UACC62 cells at 25 uM after 48 hrs by sulforhodamine B assay; assay type: functional, cell-based; how it was run: as §2
MCF7 [11] = assay: Antiproliferative activity against human MCF7 cells at 25 uM after 48 hrs by sulforhodamine B assay; assay type: functional, cell-based; how it was run: as §2
HT-29 [12] = assay: Antiproliferative activity against human HT-29 cells at 25 uM after 48 hrs by sulforhodamine B assay; assay type: functional, cell-based; how it was run: as §2
OVCAR-3 [13] = assay: Antiproliferative activity against human OVCAR3 cells at 25 uM after 48 hrs by sulforhodamine B assay; assay type: functional, cell-based; how it was run: as §2
786-0 [14] = assay: Antiproliferative activity against human 786-0 cells at 25 uM after 48 hrs by sulforhodamine B assay; assay type: functional, cell-based; how it was run: as §2
PC-3 [15] = assay: Antiproliferative activity against human PC3 cells at 25 uM after 48 hrs by sulforhodamine B assay; assay type: functional, cell-based; how it was run: as §2

Row | SMILES | TGI (NCI-H460) [µM] | TGI (U-251) [µM] | TGI (786-0 [1]) [µM] | TGI (HaCaT) [µM] | TGI (OVCAR-3 [2]) [µM] | TGI (MCF7 [3]) [µM] | TGI (UACC-62 [4]) [µM] | TGI (PC-3 [5]) [µM] | TGI (NCI/ADR-RES [6]) [µM] | TGI (HT-29 [7]) [µM] | selectivity ratio [8] | Activity (NCI/ADR-RES [9]) | Activity (UACC-62 [10]) | Activity (MCF7 [11]) | Activity (HT-29 [12]) | Activity (OVCAR-3 [13]) | Activity (786-0 [14]) | Activity (PC-3 [15])
1 | C=C(C)[C@@H]1CC=C(Cn2cc(COc3cc(C4NC(=O)NC(C)=C4C(C)=O)ccc3OC)nn2)CC1 (some centres not stated) | > 100 | > 100 | > 100 | 486.19 | > 100 | > 100 | > 100 | > 100 | 84.9 | 96 | – | – | – | – | – | – | – | –
2 | C=C(C)[C@@H]1CC=C(Cn2cc(COc3cccc(C4NC(=O)NC5=C4C(=O)CC(C)(C)C5)c3)nn2)CC1 (some centres not stated) | 51.6 | 26 | > 100 | 36.44 | > 100 | 31 | 20.9 | 21.9 | > 100 | 49 | – | – | – | – | – | – | – | –
3 | C=C(C)[C@@H]1CC=C(Cn2cc(COc3cc(C4NC(=O)NC(C)=C4C(=O)OCC)ccc3OC)nn2)CC1 (some centres not stated) | > 100 | 98.1 | > 100 | 79.75 | 13.5 | > 100 | 37.8 | > 100 | > 100 | > 100 | – | – | – | – | – | – | – | –
4 | C=C(C)[C@@H]1CC=C(Cn2cc(COc3ccc(C4NC(=O)NC5=C4C(=O)CC(C)(C)C5)cc3OC)nn2)CC1 (some centres not stated) | > 100 | 44 | > 100 | 71.34 | 95 | 91.9 | 86.2 | > 100 | > 100 | > 100 | – | – | – | – | – | – | – | –
5 | C=C(C)[C@@H]1CC=C(Cn2cc(COc3ccccc3C3NC(=O)NC(C)=C3C(=O)OCC)nn2)CC1 (some centres not stated) | > 100 | > 100 | > 100 | 294.37 | 81.2 | > 100 | > 100 | > 100 | > 100 | > 100 | – | – | – | – | – | – | – | –
6 | C=C(C)[C@@H]1CC=C(Cn2cc(COc3cccc(C4NC(=O)NC(C)=C4C(C)=O)c3)nn2)CC1 (some centres not stated) | > 100 | 30.5 | 44.1 | 115.66 | 13.3 | 43 | 31.6 | 49.8 | > 100 | 86.2 | – | – | – | – | – | – | – | –
7 | C=C(C)[C@@H]1CC=C(Cn2cc(COc3cccc(C4NC(=O)NC(C)=C4C(=O)OCC)c3)nn2)CC1 (some centres not stated) | > 100 | 12.2 | 39.7 | 507.82 | 18.4 | 42.5 | 22.9 | > 100 | > 100 | 73.4 | 41.7 | – | – | – | – | – | – | –
8 | C=C(C)[C@@H]1CC=C(Cn2cc(COc3ccccc3C3NC(=O)NC4=C3C(=O)CC(C)(C)C4)nn2)CC1 (some centres not stated) | 38.7 | 27 | 26.7 | 78.72 | 11.8 | 45 | 26.5 | 21.7 | > 100 | 28.9 | – | – | – | – | – | – | – | –
9 | CCOC(=O)C1=C(C)NC(=S)NC1c1cccc(O)c1 (configuration not stated) | – | – | – | – | – | – | – | – | – | – | – | Active | Active | Active | Active | Active | Active | Active
10 | C=C(C)[C@@H]1CC=C(Cn2cc(COc3ccc(C4NC(=O)NC(C)=C4C(=O)OCC)cc3OC)nn2)CC1 (some centres not stated) | > 100 | 11.3 | 87.3 | 75.76 | 53.8 | 82.5 | 26.7 | 54.4 | > 100 | > 100 | – | – | – | – | – | – | – | –
11 | C=C(C)[C@@H]1CC=C(Cn2cc(COc3ccc(C4NC(=O)NC(C)=C4C(=O)OCC)cc3)nn2)CC1 (some centres not stated) | > 100 | 12.4 | 97.1 | 165.69 | 6.9 | 43.1 | 19.2 | 92.2 | > 100 | 77.1 | – | – | – | – | – | – | – | –
12 | CCOC(=O)C1=C(C)NC(=O)NC1c1cccc(O)c1 (configuration not stated) | – | – | – | – | – | – | – | – | – | – | – | Active | Active | Active | Active | Active | Active | Active
13 | COc1cccc2c1C(=O)c1c(O)c3c(c(O)c1C2=O)C[C@@](O)(C(=O)CO)C[C@@H]3O[C@H]1C[C@H](N)[C@H](O)[C@H](C)O1 [DOXORUBICIN] | 0.46 | 0.09 | 0.02 | 1.47 | 0.04 | 0.99 | 1.66 | 15.7 | 0.78 | 0.88 | – | – | – | – | – | – | – | –
14 | C=C(C)[C@@H]1CC=C(Cn2cc(COc3ccccc3C3NC(=O)NC(C)=C3C(C)=O)nn2)CC1 (some centres not stated) | 83.1 | 30.2 | 80.3 | 29.51 | 34.3 | 68.7 | 34.2 | 62 | > 100 | 79.5 | – | – | – | – | – | – | – | –
15 | C=C(C)[C@@H]1CC=C(Cn2cc(COc3ccc(C4NC(=O)NC(C)=C4C(C)=O)cc3)nn2)CC1 (some centres not stated) | 78.2 | 20 | 23.3 | 44.47 | 32.6 | 29 | 20.5 | 49.3 | > 100 | 62.6 | – | – | – | – | – | – | – | –
16 | C=C(C)[C@@H]1CC=C(Cn2cc(COc3ccc(C4NC(=O)NC5=C4C(=O)CC(C)(C)C5)cc3)nn2)CC1 (some centres not stated) | > 100 | 6.61 | 53.2 | 436.18 | 29.3 | > 100 | 29.9 | 24 | > 100 | > 100 | 66 | – | – | – | – | – | – | –
17 | C=C(C)[C@@H]1CC=C(Cn2cc(COc3cc(C4NC(=O)NC5=C4C(=O)CC(C)(C)C5)ccc3OC)nn2)CC1 (some centres not stated) | > 100 | 8.28 | > 100 | 451.02 | > 100 | 44.8 | 62 | 79.9 | > 100 | > 100 | 54.5 | – | – | – | – | – | – | –
18 | C=C(C)[C@@H]1CC=C(Cn2cc(COc3ccc(C4NC(=O)NC(C)=C4C(C)=O)cc3OC)nn2)CC1 (some centres not stated) | > 100 | 77.9 | 88.1 | 147.92 | 48 | 53.3 | 3.83 | 85.7 | 80.2 | 95 | – | – | – | – | – | – | – | –
